We go through 2 molecules from ChEMBL document CHEMBL4808196, “Dual Bcl-XL /Bcl-2 inhibitors discovered from DNA-encoded libraries using a fragment pairing strategy” (Bioorg Med Chem, 2021).

For one experiment, the system named is K562. Nature of the experiment: Cytotoxicity against human K562 cells assessed as cell survival measured after 72 hrs by MTT assay. As to conditions: K562, 72 h. It counts as cell-based. A digest of the protocol:
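MTT viability assay: 10^4 cells/well seeded and held overnight at 37 C, 5% CO2 (K562 in IMDM with 10% FCS). Serially diluted compounds added for 72 h of exposure. MTT added at 0.3 mg/ml final for 4 h at 37 C. Formazan dissolved in 10% SDS/0.01 N HCl, absorbance read at 560/690 nm. EC50 from concentration–response plot.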

Experiment [1] concerns the target T1, Bcl-2-like protein 1 (Homo sapiens, UniProt Q07817). Briefly: Binding affinity to Bcl-xl (unknown origin) measured by surface plasmon resonance based pull down assay. Put shortly:
(§1)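 Biotinylated ligand (2800 RU) immobilised on a streptavidin SPR chip. Bcl protein in HBS-EP running buffer injected at 0.5, 0.25, 0.125 and 0.062 µM. Association 120 s, dissociation 240 s, 30 µl/min, 25 C. Surface regenerated with a 5 s pulse of 10 mM NaOH. KD estimated by kinetic fitting.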

Experiment [2] has as its target T1, Bcl-2-like protein 1. Nature of the experiment: Binding affinity to Bcl-XL (unknown origin) using puma peptide by surface plasmon resonance-based competition assay. As to conditions: dose 1.0 µM. Put shortly: (§2)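 SPR competition on a streptavidin chip carrying 2800 RU biotinylated ligand. Flowed 0.5 µM Bcl-XL alone or premixed with 1.0 µM native BH3 peptide: Bim 26mer or Puma 25mer. Binding responses compared.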
For orientation: In SPR one partner is held on a chip, and binding of the other changes the refractive index at the surface.

For experiment [3], the target named is T1, Bcl-2-like protein 1. Nature of the experiment: Competitive binding affinity to Bcl-XL (unknown origin) using ABT-199 by western blot based pull down assay.
For experiment [4], the target named is T1, Bcl-2-like protein 1. Nature of the experiment: Binding affinity to recombinant Bcl-XL (unknown origin) premixed with human HeLa cell lysate incubated for 1 hr by SDS PAGE Western blot based pull down assay. It counts as subcellular. A digest of the protocol:
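Streptavidin magnetic beads loaded with 100 µM biotinylated compound in PBS-T for 30 min, washed, then equilibrated in HBS-EP. His-tagged recombinant Bcl-XL (0.2 µM) spiked into 10 µg HeLa lysate and incubated with beads for 1 h with rotation. Three washes, heat elution in SDS buffer (95 C, 5 min), SDS-PAGE, anti-His western blot.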
For orientation: In western blotting, separated proteins are transferred to a membrane and probed.

The target in experiment [5] is Apoptosis regulator Bcl-2 (Homo sapiens, UniProt P10415). Nature of the experiment: Binding affinity to Bcl-2 (unknown origin) measured by surface plasmon resonance based […]. A digest of the protocol:
as §1

For experiment [6], the target named is Induced myeloid leukemia cell differentiation protein Mcl-1 (Homo sapiens, UniProt Q07820). Briefly: Binding affinity to Mcl-1 (unknown origin) measured by surface plasmon resonance based pull down assay. A digest of the protocol: as §1
Experiment [7] deals with T1, Bcl-2-like protein 1. Nature of the experiment: Binding affinity to Bcl-XL (unknown origin) using Bim peptide by surface plasmon resonance-based competition assay. Put shortly: as §2

pEC50, pKd: −log10 of the molar value. Activity calls are given as the source filed them. The rule behind the calls is not given here.

T1 sequence (Q07817 whole entry): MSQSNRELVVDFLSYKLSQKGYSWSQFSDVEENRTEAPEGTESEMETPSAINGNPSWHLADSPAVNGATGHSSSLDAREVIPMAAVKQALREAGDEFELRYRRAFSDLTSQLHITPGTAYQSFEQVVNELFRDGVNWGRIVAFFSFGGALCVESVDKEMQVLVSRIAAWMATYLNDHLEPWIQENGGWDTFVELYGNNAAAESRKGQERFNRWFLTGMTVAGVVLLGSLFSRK
Induced myeloid leukemia cell differentiation protein Mcl-1, sequence (Q07820 whole entry): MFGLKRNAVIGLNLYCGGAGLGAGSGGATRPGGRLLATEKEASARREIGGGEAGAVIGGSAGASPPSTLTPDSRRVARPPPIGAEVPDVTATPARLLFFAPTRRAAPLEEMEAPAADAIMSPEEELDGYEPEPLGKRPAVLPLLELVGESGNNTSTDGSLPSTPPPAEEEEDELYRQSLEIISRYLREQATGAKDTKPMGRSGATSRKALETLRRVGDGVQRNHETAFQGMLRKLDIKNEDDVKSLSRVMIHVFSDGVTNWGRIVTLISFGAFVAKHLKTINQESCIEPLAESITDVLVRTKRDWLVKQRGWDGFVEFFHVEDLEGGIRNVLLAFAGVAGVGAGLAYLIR
Apoptosis regulator Bcl-2, sequence (P10415 whole entry): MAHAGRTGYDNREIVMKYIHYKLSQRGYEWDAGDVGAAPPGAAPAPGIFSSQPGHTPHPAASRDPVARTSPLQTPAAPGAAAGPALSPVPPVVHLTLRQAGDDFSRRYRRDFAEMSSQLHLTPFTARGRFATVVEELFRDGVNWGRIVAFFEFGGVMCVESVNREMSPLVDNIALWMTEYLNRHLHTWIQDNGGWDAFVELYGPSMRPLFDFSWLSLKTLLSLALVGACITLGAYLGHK

As a reminder, the pEC50 is the EC50 on a negative log10 scale, so that one unit is a factor of ten. On to `CC1(C)CCC(CN2CCN(c3ccc(C(=O)NS(=O)(=O)c4ccc(NCC5CCOCC5)c([N+](=O)[O-])c4)c(Oc4cnc5[nH]ccc5c4)c3)CC2)=C(c2ccc(Cl)cc2)C1` [VENETOCLAX], for which the negative-log EC50 (pEC50) in the experiment with K562 is 5.68.
Broadly, the pKd is −log10 of the Kd, conventionally taken in molar units. Low readings indicate a large Kd, high ones a small Kd. For `CC(C)C(NC1=NS(=O)(=O)c2ccccc21)C(=O)NCC(NC(=O)C1(NC(=O)COc2ccccc2-c2n[nH]c3ccc(Cl)cc23)CC1)C(=O)NC(=O)CCCCC[C@@H]1SC[C@@H]2NC(=O)N[C@@H]21` (some centres undefined), the negative logarithm of the Kd (pKd) at Bcl-2-like protein 1 [1] was 7.02; in experiment [5], 7.68; in experiment [6], 5.91. The outcome on Bcl-2-like protein 1 [2], on Bcl-2-like protein 1 [3], on Bcl-2-like protein 1 [4] and on Bcl-2-like protein 1 [7] was Active. For the same molecule, the negative-log EC50 (pEC50) in the experiment with K562 was 5.76.
